Experimental data: ChEMBL document CHEMBL3739258, “Click-based synthesis of bromotyrosine alkaloid analogs as potential anti-biofilm leads for SAR studies” (Bioorg Med Chem Lett, 2015)

tested on: Pseudoalteromonas ulvae; assay: Antibiofilm activity against Pseudoalteromonas ulvae TC14 assessed as microbial adhesion at 200 uM after 15 hrs by Syto61 based-fluorescence analysis relative to control; type: functional
Procedure, shortened: (§1)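 Cells grown in VNSS at 20 °C to stationary phase, centrifuged, and resuspended in sterile artificial seawater to OD600 0.2–0.4. Suspension incubated with compound at 200 µM in triplicate for 15 h at 20 °C. Loose cells removed with three washes in 36 g/L NaCl. Attached cells stained 10 min at room temperature with 40 µmol/L Syto 61, then washed and the stain solubilised. Fluorescence read at ex 615/em 670 nm against untreated adhesion-control wells.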

Q: For `COc1ccc(Cn2cc(C(=O)NCCCCN)nn2)cc1Br.O=C(O)C(F)(F)F`, which Activity is on record?
A: >75%

Q: Which Activity does the source give for `COc1ccc(CCn2cc(C(=O)NCCN)nn2)cc1Br.O=C(O)C(F)(F)F` here?
A: >75%

Q: Which Activity does the source give for `COc1ccc(CCn2cc(C(=O)NCCc3cnc[nH]3)nn2)cc1Br` here?
A: >75%

Q: For `COc1ccc(Cn2cc(C(=O)NCCc3cnc[nH]3)nn2)cc1Br`, which Activity is on record?
A: >75%

Q: `COc1ccc(Cn2cc(C(=O)NCCCCNC(=N)N)nn2)cc1Br.O=C(O)C(F)(F)F` was tested. Which Activity did it give?
A: >75%

Q: With `COc1ccc(CCn2cc(C(=O)NCCCNC(=N)N)nn2)cc1Br.O=C(O)C(F)(F)F` as the compound, how does the Activity read?
A: >75%

Q: With `O=C(NCCc1cnc[nH]1)c1cn(CCc2ccc(O)cc2)nn1` as the compound, how does the Activity read?
A: >75%

Q: For `COc1ccc(CCn2cc(C(=O)NCCCN)nn2)cc1Br.O=C(O)C(F)(F)F`, which Activity is on record?
A: >75%

Q: How did the Activity turn out when `COc1ccc(CCn2cc(C(=O)NCCCCN)nn2)cc1Br.O=C(O)C(F)(F)F` was run?
A: >75%

Q: For `COc1ccc(CCn2cc(C(=O)NCCNC(=N)N)nn2)cc1Br.O=C(O)C(F)(F)F`, which Activity is on record?
A: >75%

Q: Which Activity does the source give for `COc1ccc(Cn2cc(C(=O)NCCCNC(=N)N)nn2)cc1Br.O=C(O)C(F)(F)F` here?
A: >75%

Q: Which Activity does the source give for `O=C(NCCc1cnc[nH]1)c1cn(CCc2ccc(O)c(Br)c2)nn1` here?
A: >75%

tested on: Paracoccus sp.; assay: Antibiofilm activity against Paracoccus sp. 4M6 assessed as microbial adhesion at 200 uM after 15 hrs by Syto61 based-fluorescence analysis relative to control; type: functional; procedure, shortened: as §1

Q: With `COc1ccc(Cn2cc(C(=O)NCCCCN)nn2)cc1Br.O=C(O)C(F)(F)F` as the compound, how does the Activity read?
A: >75%

Q: Which Activity does the source give for `COc1ccc(CCn2cc(C(=O)NCCN)nn2)cc1Br.O=C(O)C(F)(F)F` here?
A: >75%

Q: `COc1ccc(CCn2cc(C(=O)NCCc3cnc[nH]3)nn2)cc1Br` was tested. Which Activity did it give?
A: >75%

Q: For `COc1ccc(Cn2cc(C(=O)NCCc3cnc[nH]3)nn2)cc1Br`, which Activity is on record?
A: >75%

Q: `COc1ccc(Cn2cc(C(=O)NCCCCNC(=N)N)nn2)cc1Br.O=C(O)C(F)(F)F` was tested. Which Activity did it give?
A: >75%

Q: Which Activity does the source give for `COc1ccc(CCn2cc(C(=O)NCCCNC(=N)N)nn2)cc1Br.O=C(O)C(F)(F)F` here?
A: >75%

Q: `O=C(NCCc1cnc[nH]1)c1cn(CCc2ccc(O)cc2)nn1` was tested. Which Activity did it give?
A: >75%

Q: For `COc1ccc(CCn2cc(C(=O)NCCCN)nn2)cc1Br.O=C(O)C(F)(F)F`, which Activity is on record?
A: >75%

Q: How did the Activity turn out when `COc1ccc(CCn2cc(C(=O)NCCCCN)nn2)cc1Br.O=C(O)C(F)(F)F` was run?
A: >75%

Q: How did the Activity turn out when `COc1ccc(CCn2cc(C(=O)NCCNC(=N)N)nn2)cc1Br.O=C(O)C(F)(F)F` was run?
A: >75%

Q: Which Activity does the source give for `COc1ccc(Cn2cc(C(=O)NCCCNC(=N)N)nn2)cc1Br.O=C(O)C(F)(F)F` here?
A: >75%

Q: For `O=C(NCCc1cnc[nH]1)c1cn(CCc2ccc(O)c(Br)c2)nn1`, which Activity is on record?
A: >75%

tested on: Pseudoalteromonas lipolytica; assay: Antibiofilm activity against Pseudoalteromonas lipolytica TC8 assessed as microbial adhesion at 200 uM after 15 hrs by Syto61 based-fluorescence analysis relative to control; type: functional; procedure, shortened: as §1

Q: How did the Activity turn out when `COc1ccc(Cn2cc(C(=O)NCCCCN)nn2)cc1Br.O=C(O)C(F)(F)F` was run?
A: >75%

Q: Which Activity does the source give for `COc1ccc(CCn2cc(C(=O)NCCN)nn2)cc1Br.O=C(O)C(F)(F)F` here?
A: >75%

Q: Which Activity does the source give for `COc1ccc(CCn2cc(C(=O)NCCc3cnc[nH]3)nn2)cc1Br` here?
A: >75%

Q: For `COc1ccc(Cn2cc(C(=O)NCCc3cnc[nH]3)nn2)cc1Br`, which Activity is on record?
A: >75%

Q: How did the Activity turn out when `COc1ccc(Cn2cc(C(=O)NCCCCNC(=N)N)nn2)cc1Br.O=C(O)C(F)(F)F` was run?
A: >75%

Q: For `COc1ccc(CCn2cc(C(=O)NCCCNC(=N)N)nn2)cc1Br.O=C(O)C(F)(F)F`, which Activity is on record?
A: >75%

Q: How did the Activity turn out when `O=C(NCCc1cnc[nH]1)c1cn(CCc2ccc(O)cc2)nn1` was run?
A: >75%

Q: Which Activity does the source give for `COc1ccc(CCn2cc(C(=O)NCCCN)nn2)cc1Br.O=C(O)C(F)(F)F` here?
A: >75%

Q: Which Activity does the source give for `COc1ccc(CCn2cc(C(=O)NCCCCN)nn2)cc1Br.O=C(O)C(F)(F)F` here?
A: >75%

Q: For `COc1ccc(CCn2cc(C(=O)NCCNC(=N)N)nn2)cc1Br.O=C(O)C(F)(F)F`, which Activity is on record?
A: >75%

Q: How did the Activity turn out when `COc1ccc(Cn2cc(C(=O)NCCCNC(=N)N)nn2)cc1Br.O=C(O)C(F)(F)F` was run?
A: >75%

Q: For `O=C(NCCc1cnc[nH]1)c1cn(CCc2ccc(O)c(Br)c2)nn1`, which Activity is on record?
A: >75%
